ChEMBL document CHEMBL1687720 (Antimicrob Agents Chemother, 2009)
Active and inactive are the calls of the source. The calls are words filed in the database; no cut-off is given here.

Experiments:
A549 [1] = experiment: Inhibition of glutathione peroxidase in human A549 cells assessed as enzyme activity at 662 µM after 24 hrs relative to untreated control; set-up: scale not given: the % may be the effect or the level left
A549 [2] = experiment: Inhibition of glutathione S-transferase in human A549 cells assessed as enzyme activity at 166 µM after 24 hrs relative to untreated control; set-up: scale not given: the % may be the effect or the level left
A549 [3] = experiment: Effect on glutathione S-transferase expression in human A549 cells assessed as transcript level at 166 nM after 24 hrs by RT-qPCR analysis relative to untreated control; assay type: functional; conditions: in the assay text read “166 µM” for “166 nM”
Method in brief: (§1)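 A549 cells are seeded at 2.5 × 10^5 per 25-cm2 well. At 40–45% confluence they are treated for 24 h with 166 or 662 μM, 158 or 315 μM, or 5 or 24 μM compound; controls receive <5% DMSO. Total RNA is DNase-treated and qRT-PCR is run in quadruplicate. Values are normalized to GAPDH and given as % of untreated control.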

Plasmodium falciparum [4] = experiment: Antiplasmodial activity against chloroquine-resistant Plasmodium falciparum K1 in presence of artesunate; assay type: functional
Plasmodium falciparum [5] = experiment: Downregulation of gamma-glutamylcysteine synthetase mRNA level in Plasmodium falciparum 3D7 trophozoites at 126 nM after 15 hrs by RT-qPCR analysis relative to untreated control; assay type: functional
Method in brief: (§2)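 P. falciparum 3D7 trophozoites are exposed to 126 nM compound for 12, 15 or 18 h, then harvested by saponin lysis at 37°C. RNA is extracted and reverse-transcribed, and transcripts are quantified by real-time PCR in quadruplicate. Analysis uses ΔΔCT with 18S rRNA as reference (LDH also checked), expressed as % of untreated control.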

Plasmodium falciparum [6] = experiment: Antiplasmodial activity against chloroquine-sensitive Plasmodium falciparum 3D7 assessed as inhibition of schizont stage parasite growth at 526 nM after 24 hrs by [3H]hypoxanthine incorporation assay; assay type: functional; conditions: read-out: GI
Method in brief: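 P. falciparum 3D7 is synchronized with sorbitol. […] Cells are washed four times, then labelled with [3H]hypoxanthine for 24 h. Growth is given as % of untreated control for each stage, in triplicate.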

Plasmodium falciparum [7] = experiment: Upregulation of Heat shock protein mRNA level in Plasmodium falciparum 3D7 trophozoites at 126 nM by RT-qPCR analysis relative to untreated control; assay type: functional
Method in brief: (§3)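 Synchronized 3D7 trophozoites in RPMI/Albumax culture at 37°C under 3% O2, 3% CO2 were exposed 12, 15 or 18 h, then harvested by 0.02% saponin lysis. RNA was reverse-transcribed and analyzed by real-time PCR in quadruplicate. Quantification used ΔΔCT with 18S rRNA reference (LDH also checked), expressed as % of untreated control.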

A549 [8] = experiment: Effect on glutathione reductase expression in human A549 cells assessed as transcript level at 5 nM after 24 hrs by RT-qPCR analysis relative to untreated control; assay type: functional; conditions: in the assay text read “5 µM” for “5 nM”
Method in brief: as §1

A549 [9] = experiment: Effect on glutathione reductase expression in human A549 cells assessed as transcript level at 24 nM after 24 hrs by RT-qPCR analysis relative to untreated control; assay type: functional; conditions: in the assay text read “24 µM” for “24 nM”
Method in brief: as §1

A549 [10] = experiment: Effect on thioredoxin reductase expression in human A549 cells assessed as transcript level at 24 nM after 24 hrs by RT-qPCR analysis relative to untreated control; assay type: functional; conditions: in the assay text read “24 µM” for “24 nM”
Method in brief: as §1

Thioredoxin reductase [11] = target: T1, Thioredoxin reductase (Homo sapiens, UniProt Q16881+Q9NNW7+Q86VQ6); experiment: Inhibition of thioredoxin reductase in human A549 cells assessed as enzyme activity at 24 µM after 24 hrs by DTNB assay relative to untreated control; set-up: scale not given: the % may be the effect or the level left
Plasmodium falciparum [12] = experiment: Upregulation of glutathione S-transferase mRNA level in Plasmodium falciparum 3D7 trophozoites at 126 nM after 12 hrs by RT-qPCR analysis relative to untreated control; assay type: functional, organism-based
Method in brief: as §3

A549 [13] = experiment: Effect on glutathione S-transferase expression in human A549 cells assessed as transcript level at 5 nM after 24 hrs by RT-qPCR analysis relative to untreated control; assay type: functional; conditions: in the assay text read “5 µM” for “5 nM”
Method in brief: as §1

A549 [14] = experiment: Inhibition of glutathione peroxidase in human A549 cells assessed as enzyme activity at 5 µM after 24 hrs relative to untreated control; set-up: scale not given: the % may be the effect or the level left
Plasmodium falciparum [15] = experiment: Upregulation of selenoprotein-1 mRNA level in Plasmodium falciparum 3D7 trophozoites at 126 nM after 12 hrs by RT-qPCR analysis relative to untreated control; assay type: functional
Method in brief: as §3

Plasmodium falciparum [16] = experiment: Downregulation of glutathione reductase mRNA level in Plasmodium falciparum 3D7 trophozoites at 126 nM after 18 hrs by RT-qPCR analysis relative to untreated control; assay type: functional
Method in brief: as §2

A549 [17] = experiment: Effect on thioredoxin reductase expression in human A549 cells assessed as transcript level at 315 nM after 24 hrs by RT-qPCR analysis relative to untreated control; assay type: functional; conditions: in the assay text read “315 µM” for “315 nM”
Method in brief: as §1

A549 [18] = experiment: Effect on thioredoxin reductase expression in human A549 cells assessed as transcript level at 158 nM after 24 hrs by RT-qPCR analysis relative to untreated control; assay type: functional; conditions: in the assay text read “158 µM” for “158 nM”
Method in brief: as §1

Thioredoxin reductase [19] = target: T1, Thioredoxin reductase; experiment: Inhibition of thioredoxin reductase in human A549 cells assessed as enzyme activity at 158 µM after 24 hrs by DTNB assay relative to untreated control; set-up: scale not given: the % may be the effect or the level left
Thioredoxin reductase [20] = target: T1, Thioredoxin reductase; experiment: Inhibition of thioredoxin reductase in human A549 cells assessed as enzyme activity at 315 µM after 24 hrs by DTNB assay relative to untreated control; set-up: scale not given: the % may be the effect or the level left
A549 [21] = experiment: Inhibition of glutathione peroxidase in human A549 cells assessed as enzyme activity at 158 µM after 24 hrs relative to untreated control; set-up: scale not given: the % may be the effect or the level left
A549 [22] = experiment: Effect on glutathione peroxidase expression in human A549 cells assessed as transcript level at 315 nM after 24 hrs by RT-qPCR analysis relative to untreated control; assay type: functional; conditions: in the assay text read “315 µM” for “315 nM”
Method in brief: as §1

A549 [23] = experiment: Effect on glutathione reductase expression in human A549 cells assessed as transcript level at 315 nM after 24 hrs by RT-qPCR analysis relative to untreated control; assay type: functional; conditions: in the assay text read “315 µM” for “315 nM”
Method in brief: as §1

A549 [24] = experiment: Effect on glutathione reductase expression in human A549 cells assessed as transcript level at 158 nM after 24 hrs by RT-qPCR analysis relative to untreated control; assay type: functional; conditions: in the assay text read “158 µM” for “158 nM”
Method in brief: as §1

O=c1oc2c(O)c(O)cc3c(=O)oc4c(O)c(O)cc1c4c23 [ELLAGIC ACID]
Activity (A549 [1]): 125%
Activity (A549 [2]): 109%
Activity (A549 [3]): 122%
FIC50 (Plasmodium falciparum [4]): 1

O=c1oc2c(O)c(O)c(O)c3c(=O)oc4c(O)c(O)c(O)c1c4c23 [CORULEOELLAGIC ACID]
Activity (Plasmodium falciparum [5]): 25%
inhibition of growth at 0.526 µM (Plasmodium falciparum [6]): 39%
Activity (Plasmodium falciparum [7]): 158%
Activity (A549 [8]): 77%
Activity (A549 [9]): 84%
Activity (A549 [10]): 73%
Activity (Thioredoxin reductase [11]): 45%
Activity (Plasmodium falciparum [12]): inactive
Activity (A549 [13]): 68%
Activity (A549 [14]): 85%
Activity (Plasmodium falciparum [15]): 160%
Activity (Plasmodium falciparum [16]): 62%

O=c1oc2c(O)c(O)c(O)c3c(=O)oc4c(O)c(O)cc1c4c23 [FLAVELLAGIC ACID]
Activity (A549 [17]): 61%
Activity (A549 [18]): 97%
Activity (Thioredoxin reductase [19]): 91%
Activity (Thioredoxin reductase [20]): 115%
Activity (A549 [21]): 122%
Activity (A549 [22]): 77%
Activity (A549 [23]): 70%
Activity (A549 [24]): 105%
